Laboratory results taken from ChEMBL document CHEMBL3877325, “Novel salicylanilides from 4,5-dihalogenated salicylic acids: Synthesis, antimicrobial activity and cytotoxicity” (Bioorg Med Chem, 2017).
In brackets after ≈: the same amount, converted by molar mass.

Key:
Format in all cases: functional
[1] = system: Mycobacterium tuberculosis; assay: Antimycobacterial activity against multidrug resistant Mycobacterium tuberculosis Praha 1 after 14 days by micromethod; settings: Praha 1, 336 h
Outline: (§1)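 Multidrug-resistant M. tuberculosis strains, each inoculated at 10^-3 dilution; 234/2005 is resistant to INH, RIF, rifabutin, streptomycin, ethambutol and ofloxacin. MIC determined by micromethod in Šula's semisynthetic medium at 37 °C after 14 and 21 days. Compounds added from DMSO at 0.5–500 µM.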

[2] = system: Mycobacterium tuberculosis; assay: Antimycobacterial activity against multidrug resistant Mycobacterium tuberculosis 234/2005 after 14 days by micromethod; settings: 234/2005, 336 h; outline: as §1
[3] = system: Mycobacterium tuberculosis; assay: Antimycobacterial activity against multidrug resistant Mycobacterium tuberculosis Praha 1 after 21 days by micromethod; settings: Praha 1, 504 h; outline: as §1
[4] = system: Mycobacterium tuberculosis; assay: Antimycobacterial activity against multidrug resistant Mycobacterium tuberculosis Praha 4 after 21 days by micromethod; settings: Praha 4, 504 h; outline: as §1
[5] = system: Mycobacterium tuberculosis; assay: Antimycobacterial activity against extensively drug resistant Mycobacterium tuberculosis Praha 131 after 21 days by micromethod; settings: Praha 131, 504 h
Outline: (§2)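 MIC micromethod in Šula's semisynthetic medium at 37 °C, read after 14 and 21 days. Compounds added as DMSO solutions at 500 down to 0.5 µM (twofold-type series: 500, 250, 125, 62.5, 32, 16, 8, 4, 2, 1, 0.5 µM). Isoniazid standard given in sterile water.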

[6] = system: Mycobacterium tuberculosis; assay: Antimycobacterial activity against multidrug resistant Mycobacterium tuberculosis 9449/2007 after 21 days by micromethod; settings: 9449/2007, 504 h; outline: as §1
[7] = system: Mycobacterium tuberculosis; assay: Antimycobacterial activity against extensively drug resistant Mycobacterium tuberculosis Praha 131 after 14 days by micromethod; settings: Praha 131, 336 h; outline: as §2
[8] = system: Mycobacterium tuberculosis; assay: Antimycobacterial activity against multidrug resistant Mycobacterium tuberculosis 9449/2007 after 14 days by micromethod; settings: 9449/2007, 336 h; outline: as §1
[9] = system: Mycobacterium tuberculosis; assay: Antimycobacterial activity against multidrug resistant Mycobacterium tuberculosis 234/2005 after 21 days by micromethod; settings: 234/2005, 504 h; outline: as §1
[10] = system: Mycobacterium tuberculosis; assay: Antimycobacterial activity against multidrug resistant Mycobacterium tuberculosis 242/2015 after 21 days by micromethod; settings: 242/2015, 504 h; outline: as §1
[11] = system: Mycobacterium tuberculosis; assay: Antimycobacterial activity against multidrug resistant Mycobacterium tuberculosis Praha 4 after 14 days by micromethod; settings: Praha 4, 336 h; outline: as §1
[12] = system: Mycobacterium tuberculosis; assay: Antimycobacterial activity against multidrug resistant Mycobacterium tuberculosis 242/2015 after 14 days by micromethod; settings: 242/2015, 336 h; outline: as §1

Row | Compound | MIC [1] [µM] | MIC [2] [µM] | MIC [3] [µM] | MIC [4] [µM] | MIC [5] [µM] | MIC [6] [µM] | MIC [7] [µM] | MIC [8] [µM] | MIC [9] [µM] | MIC [10] [µM] | MIC [11] [µM] | MIC [12] [µM]
1 | O=C(Nc1ccc(C(F)(F)F)cc1)c1cc(Br)c(Br)cc1O | 1 (≈ 0.439 µg/mL) | 2 (≈ 0.878 µg/mL) | 1 (≈ 0.439 µg/mL) | 2 (≈ 0.878 µg/mL) | 2 (≈ 0.878 µg/mL) | 1 (≈ 0.439 µg/mL) | 2 (≈ 0.878 µg/mL) | 2 (≈ 0.878 µg/mL) | 2 (≈ 0.878 µg/mL) | 2 (≈ 0.878 µg/mL) | 2 (≈ 0.878 µg/mL) | 1 (≈ 0.439 µg/mL)
2 | O=C(Nc1ccc(C(F)(F)F)cc1)c1cc(Br)c(Cl)cc1O | 2 (≈ 0.789 µg/mL) | 2 (≈ 0.789 µg/mL) | 2 (≈ 0.789 µg/mL) | 2 (≈ 0.789 µg/mL) | 2 (≈ 0.789 µg/mL) | 2 (≈ 0.789 µg/mL) | 2 (≈ 0.789 µg/mL) | 2 (≈ 0.789 µg/mL) | 2 (≈ 0.789 µg/mL) | 2 (≈ 0.789 µg/mL) | 2 (≈ 0.789 µg/mL) | 2 (≈ 0.789 µg/mL)
3 | O=C(Nc1ccc(C(F)(F)F)cc1)c1cc(Cl)c(Cl)cc1O | 1 (≈ 0.35 µg/mL) | 1 (≈ 0.35 µg/mL) | 1 (≈ 0.35 µg/mL) | 2 (≈ 0.7 µg/mL) | 2 (≈ 0.7 µg/mL) | 1 (≈ 0.35 µg/mL) | 1 (≈ 0.35 µg/mL) | 2 (≈ 0.7 µg/mL) | 2 (≈ 0.7 µg/mL) | 1 (≈ 0.35 µg/mL) | 1 (≈ 0.35 µg/mL) | 1 (≈ 0.35 µg/mL)
4 | O=C(Nc1ccc(C(F)(F)F)cc1)c1cc(Cl)ccc1O | 0.5 (≈ 0.158 µg/mL) | 0.5 (≈ 0.158 µg/mL) | 0.5 (≈ 0.158 µg/mL) | 0.5 (≈ 0.158 µg/mL) | 0.5 (≈ 0.158 µg/mL) | 0.5 (≈ 0.158 µg/mL) | 0.5 (≈ 0.158 µg/mL) | 0.5 (≈ 0.158 µg/mL) | 0.5 (≈ 0.158 µg/mL) | 0.5 (≈ 0.158 µg/mL) | 0.5 (≈ 0.158 µg/mL) | 0.5 (≈ 0.158 µg/mL)
5 | O=C(Nc1ccc(C(F)(F)F)cc1)c1cc(Cl)c(Br)cc1O | 2 (≈ 0.789 µg/mL) | 2 (≈ 0.789 µg/mL) | 2 (≈ 0.789 µg/mL) | 4 (≈ 1.58 µg/mL) | 2 (≈ 0.789 µg/mL) | 2 (≈ 0.789 µg/mL) | 2 (≈ 0.789 µg/mL) | 2 (≈ 0.789 µg/mL) | 2 (≈ 0.789 µg/mL) | 2 (≈ 0.789 µg/mL) | 2 (≈ 0.789 µg/mL) | 2 (≈ 0.789 µg/mL)
6 | O=C(Nc1ccc(C(F)(F)F)cc1)c1cc(Br)ccc1O | 1 (≈ 0.36 µg/mL) | 2 (≈ 0.72 µg/mL) | 1 (≈ 0.36 µg/mL) | 4 (≈ 1.44 µg/mL) | 4 (≈ 1.44 µg/mL) | 1 (≈ 0.36 µg/mL) | 2 (≈ 0.72 µg/mL) | 2 (≈ 0.72 µg/mL) | 4 (≈ 1.44 µg/mL) | 2 (≈ 0.72 µg/mL) | 2 (≈ 0.72 µg/mL) | 1 (≈ 0.36 µg/mL)
7 | O=C(Nc1ccc(C(F)(F)F)cc1)c1ccc(Br)cc1O | 1 (≈ 0.36 µg/mL) | 1 (≈ 0.36 µg/mL) | 1 (≈ 0.36 µg/mL) | 2 (≈ 0.72 µg/mL) | 1 (≈ 0.36 µg/mL) | 1 (≈ 0.36 µg/mL) | 1 (≈ 0.36 µg/mL) | 1 (≈ 0.36 µg/mL) | 2 (≈ 0.72 µg/mL) | 1 (≈ 0.36 µg/mL) | 1 (≈ 0.36 µg/mL) | 1 (≈ 0.36 µg/mL)
8 | NNC(=O)c1ccncc1 [ISONIAZID] | 16 (≈ 2.19 µg/mL) | 16 (≈ 2.19 µg/mL) | 16 (≈ 2.19 µg/mL) | 16 (≈ 2.19 µg/mL) | 16 (≈ 2.19 µg/mL) | 16 (≈ 2.19 µg/mL) | 16 (≈ 2.19 µg/mL) | 16 (≈ 2.19 µg/mL) | 32 (≈ 4.39 µg/mL) | 16 (≈ 2.19 µg/mL) | 16 (≈ 2.19 µg/mL) | 16 (≈ 2.19 µg/mL)
9 | O=C(Nc1ccc(C(F)(F)F)cc1)c1ccc(Cl)cc1O | 1 (≈ 0.316 µg/mL) | 2 (≈ 0.631 µg/mL) | 1 (≈ 0.316 µg/mL) | 2 (≈ 0.631 µg/mL) | 2 (≈ 0.631 µg/mL) | 1 (≈ 0.316 µg/mL) | 2 (≈ 0.631 µg/mL) | 2 (≈ 0.631 µg/mL) | 2 (≈ 0.631 µg/mL) | 1 (≈ 0.316 µg/mL) | 1 (≈ 0.316 µg/mL) | 1 (≈ 0.316 µg/mL)
